Measurements: paper PMC11500341 (Scientific Reports, 2024)
No end group written: not given here.

Experiments:
HEK-293 cells = test: MTT cell viability assay, HEK-293; assay type: cell-based; conditions: 25-500 μm FGDWS, 24, 48 and 72 h
Procedure, shortened: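 HEK-293 cells (DMEM, 10% FBS, passage 28–33) were seeded at 4 × 10^3 per well and adhered overnight. Test compound was added at 25, 50, 100, 150, 300 and 500 for 24, 48 and 72 h at 37 °C, 5% CO2. MTT (5 mg/ml) was incubated for 4 h, medium removed and DMSO added. Absorbance at 570 nm gave percent viability.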

Rac1 [1] = test: Rac1 concentration in serum and tumor tissue of mice by SPR; assay type: in vivo, Swiss Albino mice; conditions: tumor tissue lysate; 300 μm FGDWS; Mean ± SD; p-value 0.0001
MCF-7 cells [2] = test: MTT cell viability assay, MCF-7; assay type: cell-based; conditions: 24, 48 and 72 h
Phospho-p38α (Y-182) = test: Phospho-p38α concentration in serum and tumor tissue of mice by SPR; assay type: in vivo, Swiss Albino mice; conditions: 300 μm FGDWS, Mean ± SD, p-value 0.0001
Cofilin1 = Cofilin1 concentration in serum and tumor tissue of mice by SPR; assay type: in vivo, Swiss Albino mice; conditions: 300 μm FGDWS, Mean ± SD
MCF-7 cells [3] = test: Cell migration; assay type: cell-based; conditions: after 48 h and 72 h
Procedure, shortened: (§1)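 Cells were seeded at 0.2 × 10^6 per 35 mm dish in DMEM with 10% FBS and left to adhere overnight at 37 °C in 5% CO2. Monolayers were scratched with a sterile pipette tip and imaged at time zero. They were then treated: control, 0.05% DMSO vehicle, three test compound levels, doxorubicin, and doxorubicin plus the top level. The scratched area was re-imaged at 24, 48 and 72 h.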

[4] = tested on: Caspase 3/7 in MDA-MB-231 cells; test: Caspase glow 3/7 assay, MDA-MB-231; assay type: cell-based; conditions: p ≤ 0.0001
Procedure, shortened: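 MDA-MB-231 cells were seeded at 5 × 10^3 per well and adhered overnight. They were exposed to the test compound (P1 75, P2 150, P3 300), Dox 0.2 or Dox + P3 for 24, 48 or 72 h. Caspase-Glo 3/7 reagent (substrate/luciferase) was added, followed by 30–60 min at 25 °C. Luminescence was then read.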

MDA-MB-231 cells [5] = test: MTT cell viability assay, MDA-MB-231; assay type: cell-based; conditions: 24, 48 and 72 h
Procedure, shortened: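 MDA-MB-231 cells (passage 28–33; DMEM with 10% FBS and 1% penicillin/streptomycin) were seeded at 5 × 10^3 per well and left overnight. Four test compound doses were added for 24, 48 or 72 h at 37 °C in 5% CO2. MTT (5 mg/ml solution) was added for 4 h, medium removed, formazan dissolved in DMSO and read at 570 nm. Results were expressed as percent viability.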

MDA-MB-231 cells [6] = test: Cell migration; assay type: cell-based; conditions: after 48 h and 72 h
Procedure, shortened: as §1

VEGF = test: Western blot, VEGF expression; assay type: cell-based, human; conditions: MCF-7 and MDA-MB-231; after treatments
Procedure, shortened: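 MCF-7 and MDA-MB-231 lysates were taken 48 h and 72 h after the treatment groups. Protein was quantified by BCA and 30 µg run on 10% SDS-PAGE, then transferred to PVDF. Membranes were blocked 2 h in 5% milk in TBS-T. Mouse anti-human VEGF (1:300, in 5% BSA TBS-T) was applied overnight at 4 °C, then 2 h at room temperature. Detection used HRP goat anti-mouse (1:4000) and ECL, with band densitometry.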

Rac1 [7] = molecular target: Rac1 (Homo sapiens, UniProt P63000); test: SPR binding of peptide to immobilized Rac1
Rac1 [8] = test: Western blot, Rac1 expression; assay type: cell-based, human; conditions: for % change of protein expression: vs CT; for Rac1 expression (in words): 48 and 72 h
Procedure, shortened: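 MCF-7 cells (DMEM, 10% FBS) were treated per group for 48 and 72 h. Lysate protein was measured by BCA, and 30 µg was run on 10% SDS-PAGE and transferred to PVDF. Blots were blocked in 5% milk/TBS-T for 2 h. Rabbit anti-Rac1 (1:250) and GAPDH (1:500) antibodies were applied overnight at 4 °C, then 2 h at room temperature. HRP secondary (1:4000) and ECL detection followed, with band densitometry.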

MDA-MB-231 cells [9] = test: Annexin V-FITC / PI assay, flow cytometry, MDA-MB-231; assay type: cell-based
Procedure, shortened: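 Cells were seeded at 0.2 × 10^6 per 35 mm dish and treated per group: control, vehicle (0.05% DMSO), test compound P1 75, P2 150, P3 300, Dox 0.2, or Dox + P3. They were then trypsinized, washed twice in PBS and resuspended in 1X binding buffer. Staining was annexin V-FITC for 10 min, then PI (50 µg/ml stock) for 20 min. Flow cytometry gave four-quadrant populations.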

[10] = tested on: Caspase 3/7 in MCF-7 cells; test: Caspase glow 3/7 assay, MCF-7; assay type: cell-based; conditions: p ≤ 0.0001
P38α = test: p38α concentration in serum and tumor tissue of mice by SPR; assay type: in vivo, Swiss Albino mice; conditions: 300 μm FGDWS, Mean ± SD
MCF-7 cells [11] = test: Annexin V-FITC / PI assay, flow cytometry, MCF-7; assay type: cell-based; conditions: 72 h
Procedure, shortened: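 Test compound given to MCF-7 cells (0.2 × 10^6 per 35 mm dish) in these treatment groups: control, 0.05% DMSO vehicle, three test compound levels, doxorubicin, and doxorubicin plus the top level. Cells were trypsinized, washed twice in PBS and resuspended in binding buffer. Annexin V-FITC was added for 10 min, then PI (from a 50 µg/ml stock) for 20 min. Flow cytometry quadrants gave early apoptotic, late apoptotic, necrotic and healthy fractions.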

LIMK1 = LIMK1 concentration in serum and tumor tissue of mice by SPR; assay type: in vivo, Swiss Albino mice; conditions: 300 μm FGDWS, Mean ± SD
Phospho-Cofilin1 (S-3) = test: Phospho-Cofilin1 concentration in serum and tumor tissue of mice by SPR; assay type: in vivo, Swiss Albino mice; conditions: 300 μm FGDWS, Mean ± SD
Phospho-LIMK1 (T-508) = test: Phospho-LIMK1 concentration in serum and tumor tissue of mice by SPR; assay type: in vivo, Swiss Albino mice; conditions: 300 μm FGDWS, Mean ± SD
breast-cancer cells = conditions: cited from earlier work
Rac1 and Tiam1 complex = conditions: cited from earlier work
[12] = MDA-MB-231, 48 h, P3 300 μm / Dox 0.2 μm / Dox + P3 0.2 μm + 300 μm
[13] = MDA-MB-231, 72 h, P3 300 μm / Dox 0.2 μm / Dox + P3 0.2 μm + 300 μm
[14] = MCF-7, 48 h, P3 300 μm / Dox 0.2 μm / Dox + P3 0.2 μm + 300 μm
[15] = MCF-7, 72 h, P3 300 μm / Dox 0.2 μm / Dox + P3 0.2 μm + 300 μm
[16] = tumor tissue lysate, p-value 0.001

In the case of FGDWS [FGDWS], the “toxic effect on normal cells” value (HEK-293 cells) is reported as “no toxic effect”, the Rac1 concentration (Rac1 [1]) is reported as 0.72 ± 0.02 ng/µL and the “cell viability, dose and time dependence” value (MCF-7 cells [2]) is reported as “decreased in dose dependent manner with time”. The Phospho-p38α concentration (Phospho-p38α (Y-182); serum, day 45) was 2.66 ± 0.16 ng/µL, the Phospho-p38α concentration (Phospho-p38α (Y-182); tumor tissue lysate) was 2.77 ± 0.11 ng/µL and the Cofilin1 concentration (Cofilin1; serum, day 45, p-value 0.028) was 2.68 ± 0.28 ng/µL. The Cofilin1 concentration (Cofilin1; tumor tissue lysate, p-value 0.0048) was 2.83 ± 0.53 ng/µL, the “rate of cell proliferation and migration (ranking)” value (“rate” below) (MCF-7 cells [3]) was “slowest in Dox + P3 followed by Dox, P3, P2 and P1” and the “fold change in RLU with respect to control (caspase 3/7)” value (“fold change in RLU” for short) ([4]; MDA-MB-231, 48 h, P1 75 μm) was 0.16. For the same compound, the “fold change in RLU” value ([4]; MDA-MB-231, 48 h, P2 150 μm) was 0.25, the “fold change in RLU” value [4, 12] was 0.305 and the “fold change in RLU” value ([4]; MDA-MB-231, 72 h, P1 75 μm) was 0.35. For the same compound, the “fold change in RLU” value ([4]; MDA-MB-231, 72 h, P2 150 μm) was 0.57, the “fold change in RLU” value [4, 13] was 0.65 and the “cell viability, dose and time dependence” value (MDA-MB-231 cells [5]) was “decreased in dose dependent manner with time”. The “rate” value (MDA-MB-231 cells [6]) was “slowest in Dox + P3 followed by Dox, P3, P2 and P1”, the “VEGF expression (in words)” value (VEGF) was “downregulated after treatments with peptide and Dox” and the Kd (Rac1 [7]) was 807 nM. The KA (association constant) (Rac1 [7]; SPR, Rac1 immobilized on CM5 (4000 RU), BIAevaluation 3.0) was 1.24e+06 M⁻¹, the “% change of protein expression” value (Rac1 [8]; MCF-7, 48 h, P1 75 μm) was 1.08% and the “% change of protein expression” value (Rac1 [8]; [14]) was 25.84%. The “% change of protein expression” value (Rac1 [8]; MCF-7, 72 h, P1 75 μm) was 12.74%, the “% change of protein expression” value (Rac1 [8]; [15]) was 31.23% and the “Rac1 expression (in words)” value (Rac1 [8]; MCF-7) was “downregulated significantly with increase in concentration of peptide dose from P1 to P3”. The “% change of protein expression” value (Rac1 [8]; MDA-MB-231, 48 h, P1 75 μm) was 21.41%, the “% change of protein expression” value (Rac1 [8]; [12]) was 36.01% and the “% change of protein expression” value (Rac1 [8]; MDA-MB-231, 72 h, P1 75 μm) was 15.03%. For the same compound, the “% change of protein expression” value (Rac1 [8]; [13]) was 48.31%, the “Rac1 expression (in words)” value (Rac1 [8]; MDA-MB-231) was “downregulated significantly with increase in concentration of peptide dose from P1 to P3” and the “population of apoptotic cells, dose dependence” value (MDA-MB-231 cells [9]; 72 h) was “increased with increasing FGDWS doses P1 to P3”. For the same compound, the apoptotic cell population (MDA-MB-231 cells [9]; higher dose of peptide (P3 300 μm), or in combination with Dox) was 38.3%, the “fold change in RLU” value ([10]; MCF-7, 48 h, P1 75 μm) was 0.24 and the “fold change in RLU” value ([10]; MCF-7, 48 h, P2 150 μm) was 0.402. For the same compound, the “fold change in RLU” value [10, 14] was 0.93, the “fold change in RLU” value ([10]; MCF-7, 72 h, P1 75 μm) was 0.33 and the “fold change in RLU” value ([10]; MCF-7, 72 h, P2 150 μm) was 0.47. The “fold change in RLU” value [10, 15] was 0.66, the P38α concentration (P38α; serum, day 45, p-value 0.004) was 3.13 ± 0.96 ng/µL and the P38α concentration (P38α; [16]) was 0.97 ± 0.06 ng/µL. For the same compound, the “population of apoptotic cells, dose dependence” value (MCF-7 cells [11]) was “increased with increasing FGDWS doses P1 to P3”, the LIMK1 concentration (LIMK1; serum, day 45, p-value 0.0001) was 6.86 ± 1.46 ng/µL and the LIMK1 concentration (LIMK1; tumor tissue lysate, p-value 0.005) was 6.37 ± 1.04 ng/µL. The Phospho-Cofilin1 concentration (Phospho-Cofilin1 (S-3); serum, day 45, p-value 0.006) was 8.35 ± 1.15 ng/µL, the Phospho-Cofilin1 concentration (Phospho-Cofilin1 (S-3); [16]) was 7.14 ± 1.34 ng/µL and the Phospho-LIMK1 concentration (Phospho-LIMK1 (T-508); serum, day 45, p-value 0.008) was 7.58 ± 2.25 ng/µL. The Phospho-LIMK1 concentration (Phospho-LIMK1 (T-508); [16]) was 8.01 ± 1.22 ng/µL.

For `CCN(CC)CCCC(C)Nc1nc(C)cc(Nc2ccc3nc(C)cc(N)c3c2)n1` (centres unmarked) [NSC23766], the “cell cycle arrest and apoptosis” value (breast-cancer cells) is listed as “induce G1 cell cycle arrest and apoptosis” and the “inhibition of Rac1-Tiam1 interaction” value (Rac1 and Tiam1 complex) is listed as “inhibits the interactions between Rac1 and Tiam1 complex”.

In the case of `COc1cccc2c1C(=O)c1c(O)c3c(c(O)c1C2=O)C[C@@](O)(C(=O)CO)C[C@@H]3O[C@H]1C[C@H](N)[C@H](O)[C@H](C)O1` [Dox, Doxorubicin, reference compound], the “rate” value (MCF-7 cells [3]) is reported as “slowest in Dox + P3 followed by Dox, P3, P2 and P1”, the “fold change in RLU” value [4, 12] is reported as 0.84 and the “fold change in RLU” value [4, 13] is reported as 1.02. The “rate” value (MDA-MB-231 cells [6]) was “slowest in Dox + P3 followed by Dox, P3, P2 and P1”, the “VEGF expression (in words)” value (VEGF) was “downregulated after treatments with peptide and Dox” and the “% change of protein expression” value (Rac1 [8]; [14]) was 13.13%. The “% change of protein expression” value (Rac1 [8]; [15]) was 43.31%, the “% change of protein expression” value (Rac1 [8]; [12]) was 32.57% and the “% change of protein expression” value (Rac1 [8]; [13]) was 31.39%. The “fold change in RLU” value [10, 14] was 1.64 and the “fold change in RLU” value [10, 15] was 0.79.
